The test system of data set [1] is Rattus norvegicus. The data set is described as follows: Toxicity in rat allografted with rat Walker 256 cells intramuscularly assessed as change in body weight at 0.78 mg/kg, qd administered for 5 days. It is filed as organism-based. The arrangement: dose 0.78 mg/kg, route intramuscular. Particulars: in vivo, im, 120 h. The method in brief:
(§1)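 Walker 256 carcinoma solid-tumour system in rats (parent line, or the line resistant to cytoxan). Dosing was one injection per day for 5 days. Toxicity was taken as the average net body-weight change of the treated group minus the average net weight change of the untreated tumour-bearing controls, in grams.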

The test system of data set [2] is W256. The data set is described as follows: Antitumor activity against rat Walker 256 cells intramuscularly allografted in rat assessed as tumor growth inhibition at 0.78 mg/kg, qd administered for 5 days relative to control. It is filed as functional. Particulars: W256, im, 120 h, route intramuscular, read-out: TGI. Summed up:
(§2)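 Dosed once daily for 5 days. Response is tumor progression in treated (T) versus untreated control (C) animals, expressed as T/C percentage. Host weight change is reported as the average net weight change of the test group minus that of the controls, in grams.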

Data set [3] concerns L1210. Briefly: In vivo antitumor activity against mouse L1210 cells in prognostic scoring system assessed as survival rate at 3 mg/kg, qd administered for 9 days. It is filed as functional, organism-based. The arrangement: dose 3 mg/kg. The method in brief:
(§3)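 L1210 leukaemia in mice, run as an ascites tumour system. Injections were once daily for 9 or 15 days, or as a single dose. Response is the increase in survival time, given as T/C %, treated over untreated controls; a larger value means more activity. Weight change is the treated-group mean minus the control-group mean, in grams.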

The subject of data set [4] is Musca domestica. The data set is described as follows: Toxicity in male house fly assessed as lowest dose required to cause complete sterility administered in food. Type of data set: organism-based. The conditions noted are these: in vivo, po.
The subject of data set [5] is W256. The data set is described as follows: Antitumor activity against rat Walker 256 cells intramuscularly allografted in rat assessed as tumor growth inhibition. It is filed as functional. Particulars: W256, im. Summed up:
as §2

The subject of data set [6] is W256. Briefly: Antitumor activity against rat Walker 256 cells intramuscularly allografted in rat assessed as tumor growth inhibition at 1.56 mg/kg, qd administered for 5 days relative to control. Type of data set: functional. Particulars: W256, im, 120 h, route intramuscular, read-out: TGI. Summed up: as §2
Data set [7] relates to L1210. Briefly: In vivo antitumor activity against mouse L1210 cells in prognostic scoring system assessed as survival rate at 5 mg/kg, qd administered for 9 days. Type of data set: functional, organism-based. Further details: dose 5 mg/kg. The method in brief:
as §3

Data set [8] deals with W256. Briefly: Antitumor activity against rat Walker 256 cells intramuscularly allografted in rat assessed as survival rate at 3.12 mg/kg, qd administered for 5 days. Type of data set: functional, organism-based. The arrangement: dose 3.12 mg/kg. Summed up: (§4)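 Rats bearing Walker 256 carcinoma as a solid tumor; lines 1-8 use a cytoxan-resistant Walker 256 subline. Dosed once daily for 5 days. Treated (T) and untreated control (C) groups are compared, and the response is given as T/C percentage, reflecting increase in survival time. Host weight change is the average weight change of the test group minus that of the controls, in grams.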

The subject of data set [9] is W256. Briefly: Antitumor activity against rat Walker 256 cells intramuscularly allografted in rat assessed as survival rate at 1.56 mg/kg, qd administered for 5 days. Type of data set: functional, organism-based. Further details: dose 1.56 mg/kg. The method in brief: as §4
The subject of data set [10] is L1210. The data set is described as follows: In vivo antitumor activity against mouse L1210 cells in prognostic scoring system assessed as tumor growth inhibition at 3 mg/kg, qd administered for 9 days relative to control. It is filed as functional. Particulars: L1210, 216 h, read-out: TGI.
The nature of data set [11]: Toxicity in rat allografted with rat Walker 256 cells intramuscularly. Type of data set: organism-based.
For data set [12], the system named is L1210. The data set is described as follows: In vivo antitumor activity against mouse L1210 cells in prognostic scoring system assessed as survival rate at 1.8 mg/kg, qd administered for 9 days. Type of data set: functional, organism-based. Further details: dose 1.8 mg/kg. Summed up:
as §3

The subject of data set [13] is L1210. The data set is described as follows: In vivo antitumor activity against mouse L1210 cells in prognostic scoring system assessed as survival rate at 1 mg/kg, qd administered for 9 days. Type of data set: functional, organism-based. The arrangement: dose 1 mg/kg. The method in brief:
as §3

Data set [14] relates to Rattus norvegicus. The data set is described as follows: Toxicity in rat allografted with rat Walker 256 cells intramuscularly assessed as change in body weight at 6.25 mg/kg, qd administered for 5 days. The arrangement: dose 6.25 mg/kg, route intramuscular. Type of data set: organism-based. The conditions noted are these: in vivo, im, 120 h. The method in brief: as §1

Data set [15] has as its system W256. The data set is described as follows: Antitumor activity against rat Walker 256 cells intramuscularly allografted in rat assessed as tumor growth inhibition at 3.12 mg/kg, qd administered for 5 days relative to control. Type of data set: functional. Particulars: W256, im, 120 h, route intramuscular, read-out: TGI. Summed up: (§5)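 Walker 256 carcinoma grown as a solid tumour in rats, with one injection daily for 5 days. Response is given as T/C %, the treated-group measure over the untreated-control tumour measure; a smaller value means more activity. Host toxicity is the mean net weight change of treated minus control animals, in grams.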

Data set [16] concerns Rattus norvegicus. The data set is described as follows: Toxicity in rat allografted with rat Walker 256 cells intramuscularly assessed as change in body weight at 3.12 mg/kg, qd administered for 5 days. Type of data set: organism-based. The arrangement: dose 3.12 mg/kg, route intramuscular. Particulars: in vivo, im, 120 h. The method in brief: as §1
The subject of data set [17] is Musca domestica. The data set is described as follows: Toxicity in male house fly assessed as lowest dose required to cause complete sterility administered in sugar. It is filed as organism-based. The conditions noted are these: in vivo, po.
Data set [18] has as its system W256. Briefly: Antitumor activity against rat Walker 256 cells intramuscularly allografted in rat assessed as tumor growth inhibition at 6.25 mg/kg, qd administered for 5 days relative to control. Type of data set: functional. Particulars: W256, im, 120 h, route intramuscular, read-out: TGI. The method in brief:
as §5

Data set [19] concerns Rattus norvegicus. The data set is described as follows: Toxicity in rat allografted with rat Walker 256 cells intramuscularly assessed as change in body weight at 1.56 mg/kg, qd administered for 5 days. Type of data set: organism-based. The arrangement: dose 1.56 mg/kg, route intramuscular. Particulars: in vivo, im, 120 h. The method in brief: as §1
The subject of data set [20] is W256. The data set is described as follows: Antitumor activity against rat Walker 256 cells intramuscularly allografted in rat assessed as survival rate at 0.78 mg/kg, qd administered for 5 days. Type of data set: functional, organism-based. Further details: dose 0.78 mg/kg. Summed up:
as §4

Data set [21] in a line: Therapeutic index, ratio of LD50 for rat allografted with rat Walker 256 cells to ED10 for antitumor activity against rat Walker 256 cells intramuscularly allografted in rat. Type of data set: cell-based. Particulars: read-out: TI. Summed up: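 Therapeutic index is LD50/ED10 in the Walker 256 solid tumour system. ED10 is the dose giving a 10% tumour weight reduction, with values extrapolated from dose-response data.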

Data set [22] relates to W256. The data set is described as follows: Antitumor activity against rat Walker 256 cells intramuscularly allografted in rat assessed as survival rate at 6.25 mg/kg, qd administered for 5 days. It is filed as functional, organism-based. The arrangement: dose 6.25 mg/kg. Summed up:
as §4

We go through 1 molecule from ChEMBL document CHEMBL3272018, “Synthesis of aziridinylallylaminophosphine oxides and sulfides as potential adjuvant cancer chemotherapeutic agents” (J Med Chem, 1976).

The LD50 is the dose at which mortality reaches 50%.

Activity calls are given as the source filed them. The rule behind the calls is not given here.

In the case of `C=CCN(CC=C)P(=O)(N1CC1C)N1CC1C` (configuration not stated), the Activity with Rattus norvegicus [1] is reported as -8 g; in the data set on Musca domestica [4], 0.25%; in the data set with Rattus norvegicus [14] it was -28 g; in the data set on Rattus norvegicus [16], -15 g; in the data set on Musca domestica [17], 0.5%; in the data set on Rattus norvegicus [19], -22 g. For the same molecule, the inhibition in vivo at 0.78 mg/kg in the data set on W256 [2] stood at 24%. Also, the outcome in the data set with L1210 [3], in the data set on L1210 [7], in the data set on W256 [8], in the data set with W256 [9], in the data set on L1210 [12] and with L1210 [13] was Active. In addition, the outcome with W256 [20] and with W256 [22] was Active. For the same molecule, the ED10 with W256 [5] was 3.5 mg/kg. The inhibition in vivo at 1.56 mg/kg in the data set on W256 [6] stood at 5%. Besides, in the data set with L1210 [10], the inhibition in vivo at 3 mg/kg worked out at 172%. The LD50 in data set [11] was determined as 22 mg/kg. Besides, in the data set with W256 [15], the inhibition in vivo at 3.12 mg/kg worked out at 0%. Besides, in the data set on W256 [18], the inhibition in vivo at 6.25 mg/kg was 3%. The selectivity ratio in data set [21] was 9.
